Active and inactive are the calls of the source. The calls are words filed in the database; no cut-off is given here.
Experiments:
RAW264.7 [1] = assay: Inhibition of PI3K/AKT in mouse RAW264.7 cells assessed as inhibition of LPS-induced iNOS protein expression at 25 uM after 20 hrs by Western blot analysis; type: cell-based
In short: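 Pretreatment with 25 μM or LY294002 (25 μM), then LPS for 20 h; iNOS protein by Western blot.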

RAW264.7 [2] = assay: Antiinflammatory activity in LPS-stimulated mouse RAW264.7 cells assessed as inhibition of iNOS protein expression at 50 uM preincubated for 15 mins followed by LPS challenge measured after 20 hrs by Western blot analysis; type: functional, cell-based

| SMILES | inhibition (RAW264.7 [1]) | inhibition (RAW264.7 [2]) |
| --- | --- | --- |
| O=c1cc(N2CCOCC2)oc2c(-c3ccccc3)cccc12 | Active | – |
| O=C(O)[C@H]1Cc2c([nH]c3ccccc23)CN1Cc1ccc(O)cc1 | – | inactive |
| O=C(O)[C@@H]1Cc2c([nH]c3ccccc23)CN1Cc1ccc(O)cc1 | – | inactive |
